Screens: PubChem, Broad Institute
A selection: hits, their analogues and other compounds. The true share with any hit is near 5.8%.
KDM4C inh – KDM4C (human) demethylase inhibition. Q9H3R0. GST-KDM4C 2-372, H3K9me3 peptide, LANCE TR-FRET. inhibition, % at 12.5 µM. 96,000 tested, 0.15% active. AID 720574;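 active = mean replicate inhibition above about 25%, with at least 55% of replicates also reaching it, limit read from the data, passing the limit was not always enough; inconclusive = only one of those two conditions met; inactive = neither condition met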
Target sequence (Q9H3R0 2-372 limits assumed): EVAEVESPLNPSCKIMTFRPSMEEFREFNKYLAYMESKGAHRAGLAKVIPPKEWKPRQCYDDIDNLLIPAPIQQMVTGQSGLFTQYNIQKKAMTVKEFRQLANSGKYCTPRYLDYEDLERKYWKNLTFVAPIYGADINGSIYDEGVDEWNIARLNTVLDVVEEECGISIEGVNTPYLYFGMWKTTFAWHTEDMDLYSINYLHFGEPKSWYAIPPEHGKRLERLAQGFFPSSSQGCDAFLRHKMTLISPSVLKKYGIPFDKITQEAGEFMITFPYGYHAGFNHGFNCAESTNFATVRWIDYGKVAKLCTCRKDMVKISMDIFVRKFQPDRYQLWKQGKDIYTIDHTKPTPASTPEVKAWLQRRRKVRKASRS
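Test system – GST-tagged GASC-1 (JMJD2C) catalytic fragment, aa 2-372 · Medium – HEPES buffer, pH 7.5, plus ascorbate · Reagent – H3K9me3 peptide with Fe(II)/2OG · Compound – one test concentration per compound · Timing – 30 min reaction, 60 min detection, RT · Technique – TR-FRET with Eu antibody and ULight streptavidin, EDTA stop · Read-out basis – inhibition from TR-FRET ratio decrease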
Pf Dd2 inh – P. falciparum Dd2 growth inhibition. SYBR Green, 72 h; hits give low values. activity change, % at 10 µM. 94,000 tested, 2.3% active. AID 1159554; in the data active = activity change below about -80%; inconclusive = no clear call, values can overlap the other calls
IDH1 R132H inh – IDH1 R132H (human) inhibition | O75874 | IDH1 R132H reductase, diaphorase/resazurin fluorescence, 60 min | inhibition, % at 10 µM | 70,000 tested, 0.18% active; in the data active = inhibition above about 34%; inconclusive = no clear call, values can overlap the other calls; inactive = below about 11%;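 note: 0% = DMSO and 100% = no enzyme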
T cruzi growth-1 – inhibitors of T. cruzi proliferation. T. cruzi beta-gal in NIH3T3, GalScreen luminescence, 90 h. inhibition, % at 8.34 µM. 77,000 tested, 5.9% active. AID 624255;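 active = mean inhibition above about 93%, with at least 55% of replicates each passing it, limit read from the data, passing the limit was not always enough; inconclusive = only one of those two conditions holds; inactive = neither condition holds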
T cruzi growth-2 – Trypanosoma cruzi proliferation inhibition | 5,600 tested, 72% active | shares compounds with T cruzi growth-1 | T. cruzi beta-gal in NIH3T3, GalScreen luminescence, 90 h | AID 651739 | inhibition, % at 8.35 µM;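 active = mean replicate inhibition above about 95% and at least 55% of replicates individually reaching it, limit read from the data; inconclusive = only one of the two criteria is met; inactive = neither criterion is met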
T cruzi growth-3 – inhibitors of T. cruzi proliferation. shares compounds with T cruzi growth-1. T. cruzi beta-gal in NIH3T3, GalScreen luminescence, 90 h. inhibition, % at 2.09 µM. 5,600 tested, 21% active;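 active = mean inhibition above about 95%, with at least 55% of replicates also reaching it, limit read from the data; inconclusive = meets just one of the two conditions; inactive = meets neither condition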;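 note: plate controls were neutral control median for no effect and positive control median for full effect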
NIH3T3 tox – kills mouse NIH/3T3 fibroblasts | shares compounds with T cruzi growth-1 | NIH/3T3 viability, CellTiter-Glo ATP luminescence, 90 h | cytotoxicity (signal decrease), % at 8.35 µM | 5,600 tested, 14% active;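 active = mean signal decrease across replicates above about 35% based on untreated-well scatter, with enough replicates individually passing, limit read from the data; inconclusive = no rule stated though some were filed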;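 note: 0% = median of neutral control wells and 100% = median of positive control wells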
3T3 cytotox 2 – kills mouse NIH/3T3 fibroblasts; shares compounds with T cruzi growth-1; NIH/3T3 viability, CellTiter-Glo ATP luminescence, 90 h; inhibition, % at 24.9 µM; 5,600 tested, 56% active; AID 651744;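 active = mean loss of cell viability signal at or above a set limit, and enough replicates individually reaching it; inconclusive = meets only the mean limit or only the replicate share; inactive = meets neither condition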;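 note: 0% = median of neutral control wells and 100% = median of positive control wells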
Starred values were filed as active, the others as inactive; u = inconclusive; x = not tested or not shown.

SMILES	KDM4C inh	Pf Dd2 inh	IDH1 R132H inh	T cruzi growth-1	T cruzi growth-2	T cruzi growth-3	NIH3T3 tox	3T3 cytotox 2
CC(=O)N1CC(=O)N2[C@@H](CO)[C@@H](c3ccc(C#CC(C)C)cc3)[C@@H]2C1	0.5	25.8	x	x	x	x	x	x
CNC[C@H]1OCc2cnnn2CCCC(=O)N([C@@H](C)CO)C[C@H]1C	-2.2	1.0	x	119.8*	28.9	60.2	10.7	0.7
C[C@H](CO)N1C[C@H](C)[C@@H](CN(C)S(=O)(=O)c2ccc(F)cc2)OCCCC[C@H](C)Oc2ccc(NC(=O)Nc3ccc4c(c3)OCO4)cc2C1=O	17.5	-40.4	4.2	99.9*	110.1*	62.2	-23.2	4.1
C[C@H](CO)N1C[C@H](C)[C@H](CN(C)C)OCCCC[C@H](C)Oc2ccc(NS(=O)(=O)c3cccs3)cc2C1=O	-1.3	52.8	0.3	53.5	x	x	x	x
Cc1ccc(S(=O)(=O)Nc2ccc3c(c2)CC(=O)N([C@@H](C)CO)C[C@H](C)[C@@H](CN(C)S(=O)(=O)c2cn(C)cn2)O3)cc1	-1.6	20.4	-28.2	7.0	x	x	x	x
C[C@@H]1CCCCO[C@H](CN(C)C(=O)Nc2ccc3c(c2)OCO3)[C@@H](C)CN([C@H](C)CO)C(=O)c2cc(NC(=O)Nc3ccc(C(F)(F)F)cc3)ccc2O1	1.0	-42.3	x	93.4	x	x	x	x
CC(=O)N1[C@@H]2c3ccc(C4=CCCC4)c(=O)n3C[C@H]1[C@H](CO)[C@H]2C(=O)N[C@H](C)c1ccccc1	0.8	2.7	x	101.0*	-16.2	8.3	12.1	4.2
C[C@H](CO)N1C[C@H](C)[C@@H](CN(C)C(=O)CN2CCOCC2)Oc2ncc(-c3cncnc3)cc2C1=O	1.2	-16.1	-1.5	u	-8.0	13.7	-1.6	-4.2
COc1ccc(S(=O)(=O)Nc2ccc3c(c2)C(=O)N([C@@H](C)CO)C[C@@H](C)[C@H](CN(C)Cc2ccc4c(c2)OCO4)OCCCC[C@H](C)O3)cc1	0.0	-52.5	0.2	100.0*	109.4*	-2.0	11.3	65.5*
CO[C@@H](CN(C)S(=O)(=O)c1ccc(C)cc1)[C@@H](C)CN(Cc1ccccc1Cl)[C@H](C)CO	0.0	-36.0	0.0	100.2*	95.3*	32.1	u	51.0*
Cc1ccc(S(=O)(=O)N2CC[C@@H]3[C@H]2c2cc(-c4cccc(C#N)c4)ccc2N(C)[C@H]3CO)cc1	1.5	9.4	x	u	103.5*	100.2*	43.7*	41.5*
CCC(=O)N1CCCCN2[C@@H](CO)[C@H](c3ccc(-c4ccc(F)cc4)cc3)[C@@H]2C1	-0.6	16.4	x	100.5*	83.0	61.9	21.2	60.6*
COCC(=O)Nc1ccc2c(c1)C(=O)N(C)C[C@@H](OC)[C@@H](C)CN(Cc1cccc(F)c1)[C@@H](C)CO2	0.1	-23.8	0.2	-35.2	x	x	x	x
Cc1noc(C)c1NC(=O)Nc1ccc2c(c1)C(=O)N([C@@H](C)CO)C[C@@H](C)[C@@H](CN(C)Cc1ccncc1)OCCCC[C@H](C)O2	0.8	-4.0	2.3	34.2	x	x	x	x
C/C=C/c1ccc([C@H]2[C@H](CO)N[C@@H]2CN(CC)C(=O)c2cccnc2)cc1	0.8	-30.1	x	-24.1	x	x	x	x
COCC(=O)N1C[C@@H]2[C@H](c3ccccc31)[C@H](CO)N2C(=O)Nc1ccccc1F	-0.5	3.8	x	0.3	x	x	x	x
COc1ccc(S(=O)(=O)N(C)C[C@@H]2OCCCC[C@H](C)Oc3ccc(NC(=O)Nc4ccc5c(c4)OCO5)cc3C(=O)N([C@H](C)CO)C[C@@H]2C)cc1	0.8	-81.1*	x	103.0*	106.6*	89.7	10.0	10.0
CN1C(=O)c2cc(NC(=O)C3CC3)ccc2OC[C@@H]2O[C@H](CC(=O)NCCN3CCCC3)CC[C@@H]21	0.0	2.2	x	u	72.1	87.9	6.6	-6.2
COc1ccc(NC(=O)Nc2ccc3c(c2)C(=O)N([C@H](C)CO)C[C@H](C)[C@H](CN(C)Cc2ccc(-c4ccccc4)cc2)O3)cc1	-1.2	12.7	2.6	u	100.1*	21.8	-5.6	19.0
COC(=O)C[C@H]1CC[C@H]2[C@H](COc3ccc(NC(=O)c4ccccc4F)cc3C(=O)N2C)O1	0.6	x	x	23.4	x	x	x	x
CC(C)NC(=O)Nc1cccc2c1O[C@H](CN(C)Cc1ccc(Oc3ccccc3)cc1)[C@@H](C)CN([C@H](C)CO)C2=O	5.5	-31.5	-2.1	102.7*	101.9*	61.9	-26.2	103.3*
C[C@@H]1CN([C@H](C)CO)S(=O)(=O)c2ccc(-c3ccncc3)cc2O[C@H]1CN(C)C(=O)C1CCC1	0.8	-1.5	x	103.2*	89.2	29.1	18.0	41.6*
C/C=C/c1ccc2c(c1)O[C@@H](CN(C)C(=O)c1ccccc1)[C@H](C)CN([C@@H](C)CO)S2(=O)=O	-1.2	-30.5	-3.1	x	x	x	x	x
C[C@@H]1CCCCO[C@@H](CN(C)Cc2ccccc2)[C@@H](C)CN([C@@H](C)CO)C(=O)c2cc(NC(=O)Nc3ccc(C(F)(F)F)cc3)ccc2O1	-1.8	-61.9	-0.3	86.2	x	x	x	x
C[C@H]1CN([C@@H](C)CO)S(=O)(=O)c2ccc(C#CCN(C)C)cc2O[C@@H]1CN(C)Cc1ccc2c(c1)OCO2	6.2	-37.2	0.5	106.9*	107.0*	88.1	29.1	105.5*
SMILES	KDM4C inh	Pf Dd2 inh	IDH1 R132H inh	T cruzi growth-1	T cruzi growth-2	T cruzi growth-3	NIH3T3 tox	3T3 cytotox 2
C[C@H]1CN([C@@H](C)CO)S(=O)(=O)c2ccc(C#CCN(C)C)cc2O[C@H]1CN(C)Cc1ccc2c(c1)OCO2	5.9	-67.8	2.6	103.5*	101.0*	52.8	12.7	25.7*
C[C@@H]1CN([C@H](C)CO)S(=O)(=O)c2ccc(/C=C/c3ccccc3)cc2O[C@H]1CN(C)C(=O)Nc1cccc(F)c1	-1.7	-61.0	-0.3	123.1*	95.6*	99.4*	73.0*	102.3*
COc1ccc(S(=O)(=O)Nc2ccc3c(c2)CC(=O)N([C@H](C)CO)C[C@@H](C)[C@@H](CN(C)Cc2ccc(-c4ccccc4)cc2)O3)cc1	0.6	17.6	3.2	66.3	x	x	x	x
C[C@H](CO)N1C[C@H](C)[C@H](CN(C)C(=O)Nc2cccc(C(F)(F)F)c2)OCc2ccccc2-c2ccccc2C1=O	-0.8	-31.6	-2.1	74.4	x	x	x	x
CC(C)NC(=O)Nc1cccc2c1O[C@@H](CN(C)CC1CCCCC1)[C@@H](C)CN([C@H](C)CO)C2=O	-0.7	-0.2	x	-19.4	x	x	x	x
C[C@H](CO)N1C[C@H](C)[C@H](CN(C)C(=O)Nc2ccc(C(F)(F)F)cc2)OCCCC[C@H](C)Oc2ccc(NC(=O)Nc3ccc(C(F)(F)F)cc3)cc2C1=O	-0.7	23.9	x	126.4*	102.1*	117.4*	6.6	12.6
CCCC#Cc1ccc([C@@H]2[C@H]3CN(C(=O)c4ccc5c(c4)OCO5)CCCCN3[C@H]2CO)cc1	-1.1	-33.6	x	94.4	x	x	x	x
C[C@H](CO)N1C[C@H](C)[C@H](CN(C)C(=O)Nc2ccc(F)cc2)Oc2ccc(NS(=O)(=O)c3ccccc3)cc2C1=O	-1.3	-5.3	2.1	-35.5	x	x	x	x
COc1cccc(S(=O)(=O)N[C@H]2CC[C@@H](CCNC(=O)Cc3ccncc3)O[C@H]2CO)c1	0.7	-5.1	-0.2	106.2*	43.6	-9.3	-2.2	-3.8
